Test results reported in the EternaBench riboswitch data.

Tested on: MS2 coat protein
Assay: apparent Kd, MS2 coat protein; higher = weaker binding; RNA-MaP array; FMN 200 µM where present
How it was run: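 The apparent Kd is the median of filtered binding-curve fits, one per cluster, to green signal normalised to red-channel RNA signal and control-cluster median Fmax. The clusters were on Illumina sequencing chips, and stalled E. coli RNA polymerase had transcribed the designs on them. Titration used SNAP-549-labelled MS2 coat protein from 0.7 or 1.5 nM, doubling to 3 µM, without and then with constant ligand, in 100 mM Tris-HCl pH 7.5, 80 mM KCl, 4 mM MgCl2, BSA, DTT, yeast tRNA and Tween-20.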

[1] = designed as: ON switch for flavin mononucleotide, no ligand
[2] = ligand present: flavin mononucleotide, designed as: ON switch for flavin mononucleotide
[3] = designed as: OFF switch for flavin mononucleotide, no ligand
[4] = ligand present: flavin mononucleotide, designed as: OFF switch for flavin mononucleotide

| Sequence | apparent Kd [1] [nM] | apparent Kd [2] [nM] | apparent Kd [3] [nM] | apparent Kd [4] [nM] |
| --- | --- | --- | --- | --- |
| UCCACUACUGAGAAGGGAUACAUAUAAUUUUAGUCAGGAUAUCGAUACAGUGCAGCAUGAGGACAUGAGGAUCACCCAUGUAUU | 22.3 | 15.2 |  |  |
| UUAUUUAGUGUGAGGAUAUGCUGGUCCUUGGAUCAGCAGAAGGCACAUGAGGAUCACCCAUGUAAUAUAUUAAU |  |  | 91 | 305 |
| UGAACUAUGUAGAAGGCCCACAUUAAUAUGUAGGGAGGAUAUACAUGAGGAUCACCCAUGUGAAGAGCAAGAGGGUUUAACAGA |  |  | 112 | 143 |
| AGCUAGUCAGGAUAUACGAACACCUCAAAAGAGGUGAAGGGACAUGAGGAUCACCCAUGUAGAAGGGACUAGCA |  |  | 33.1 | 112 |
| CGCUGUCACGCAGGAUAUGCAUUGGAUUACAAUGCAGAAGGGCGAUCACAUGAGGAUCACCCAUGUGUAGACAGUGAAUAAGAG | 611 | 49.6 |  |  |
| UGAUCGAGAGAUCUUAGAUUCUGGUAGGAUAUACAUUAAAAGCGCUUUACAUGAGGAUCACCCAUGUAGAAGGACUAGAGUCUA |  |  | 7.51 | 9.42 |
| GCUGACGAUGUAGGAUAUCUCGACGAUAAGUCGAGAGAAGGACAUGAGGAUCACCCAUGUAAAACUCCGUCAGCGAGGAAACUC |  |  | 16.3 | 17.8 |
| UUCUUACAUGAGGAUCACCCAUGUCAGGAUAUCUCCGCACUGCGCUUGCGCAGUGCAUAGAGAAGGGACAGGCU |  |  | 55 | 50.2 |
| ACUAAGAGAGGAUAUACUAACAAACCUCAAACAUACAUCAAACAUGAGGAUCACCCAUGUAGAAGGCUCAAACU |  |  | 30.5 | 31.6 |
| UUAACAUGAGGAUCACCCAUGUCGUGCUAGAUGAGUUCUGGUGAGGAUAUACAUGGUAAAGAACUGUAGAAGGCACUGGGUACA | 309 | 336 |  |  |
| GACUGACGAGGAUAUACAUGAGGAUCACCCAUGUAAGAUCAGCGACGAUAGUCGCAAUGUAGAAGGCGUCAGUC |  |  | 29.8 | 293 |
| AAUGUGUGUGGAGGAUAUAUAACAUGACAACAAACACAUACAUGAGGAUCACCCAUGUCCCAUGUAUAGAAGGCCAUAUAUAUA | 662 | 618 |  |  |
| GGACAUUUACAGAAGGGCAAGUUGGAUCGCGGAUAACGCGAUCCGACUUGCAGGAUAUGUUGAACAUGAGGAUCACCCAUGUCC | 12 | 9.8 |  |  |
| CUCUUGUGAGGAUAUCAGUAGUAAAAAAAUAAAAUUACUACUGAGAAGGCACAUGAGGAUCACCCAUGUGACUU |  |  | 26.2 | 30.5 |
| CGCUCAAUUACUUUGAAUAGAAUCAGAAGGCGUUACAUGAGGAUCACCCAUGUUAUGACGUGUAACGAGGAUAUGAAUUGAGCG |  |  | 7.18 | 30.5 |
| GUACAGUAGUGAGGAUAUACGAGAUCGAUAGAUCGGCGAUCCAUAUAUACAUGAGGAUCACCCAUGUAGAAGGCACUUCUGUAC |  |  | 7.7 | 104 |
| AAUAAACAUGAGGAUCACCCAUGUAAUAUAAAUGGAGGAUAUGCAAUUAUUAAUUAUUAAGUAGAAGGUCGAAUAA | 73.9 | 73.6 |  |  |
| AAUAGGCGAGGAUAUACAUGAGGAUCACCCAUGUAAGUAAGCCUGGCUGAAACUAAAUGUAGAAGGCGCAAUAA |  |  | 14.3 | 43.1 |
| AGCUAGUCAGGAUAUACGUGCAUGUCAAAAGACGUGAAGGGACAUGAGGAUCACCCAUGUAGAAGGGACUAGCA |  |  | 54.5 | 231 |

| Sequence | apparent Kd [1] [nM] | apparent Kd [2] [nM] | apparent Kd [3] [nM] | apparent Kd [4] [nM] |
| --- | --- | --- | --- | --- |
| CCGGAAACGGGUAGCUCACAUGAGGAUCACCCAUGUGAAACACAGGAUAUGGAUCCUAAUUGGAUCCAGAAGGGUGUGAGCUAC | 58 | 20.3 |  |  |
| UGCAUGUCAGGAUAUCGUGCAUACAACGAAAGUUCUAUGUGCGAGAAGGGACAUGAGGAUCACCCAUGUCUUCG |  |  | 24 | 67.4 |
| GCUGUCGCAUGAGGAUAUGGUCAGCUUUGCUGACCAGAAGGCAUGUCAAUAGACAUGAGGAUCACCCAUGUAGUAAAGGCGGCU | 380 | 37.8 |  |  |
| CGUAGGAUGCAGAAGGCAUGAACAUGAGGAUCACCCAUGUGAAAACACAUGAGGAUAUGCAUCCUACGAAAAGUGCGAAAGCAC | 5.89 | 4.69 |  |  |
| GUAACAUGAGGAUCACCCAUGUAUAGAACACUCAAUAGAUCUGAGGAUAUAGUAGAAUUUACAUACUAGAAGGCAGUGGGUACA | 55.2 | 29.6 |  |  |
| CCAAGCUGUGUGAGGAUAUGCUGAACCUUGGUUCAGCAGAAGGCACAUGAGGAUCACCCAUGUGAAAAGCUUGG |  |  | 16.2 | 56 |
| CCGGCUGCUGUGAGGAUAUGCCUGUGGGUGCGUGGGUAGAAGGCACAUGAGGAUCACCCAUGUCCUGCGGCUCC |  |  | 877 | 311 |
| UUCCUCAUAACAUGAGGAUCACCCAUGUAUUAAUAGAUAACUGAGGAUAUACUAAUAAUGUUUAUGUAGAAGGCAGAUACAGAU |  |  | 49.6 | 106 |
| AUCAGCGCGUCAGGAUAUACGUCACUGCGUCAGCAGUGUGGUAAGAUCACAUGAGGAUCACCCAUGUAGAAGGGACGAGCUGAU |  |  | 12.8 | 307 |
| AAGCAGUGUAAAUAAACUCAAAUACAUGAGGAUCACCCAUGUAAGGAUAUGCAGUGGAAUACACUGCAGAAGGUACAUCACUGC |  |  | 15.1 | 22.6 |
| UUAGUCAUGUGACGUGUUGACAUUCCAGAAGGGCCACAUGAGGAUCACCCAUGUCGAAGAAACAGGCAGGAUAUGGACCAAUGG | 43 | 11.2 |  |  |
| CCGACAUGAGGAUAUCCAUCUGGAUCAGACUAGAUCCUGAUGGAGAAGGCACAUGAGGAUCACCCAUGUUACGG |  |  | 373 | 89.1 |
| UAUGUUUUAGGAUAUUGUACUGCUGACAUGAGGAUCACCCAUGUAUGCUAACUCGGCUGUCGAGAAGGAGAAUAUG |  |  | 64.3 | 56 |
| CUGAGCUGAGGAUAUACAUGAGGAUCACCCAUGUUUUGUAGUUAGUGAAGAAGUAGUUGUAGAAGGCAGUUCGG |  |  | 51.3 | 255 |
| GUCAGCUCUUGAGGAUAUACAACACUGCUUCGGCAGUGUAUUAAGAUCACAUGAGGAUCACCCAUGUAGAAGGCACGAGCUGAU |  |  | 13.2 | 170 |
| GAUACACAUGAGGAUCACCCAUGUGAGGAUAUGCGUACGUUGUCCGUAGGCGACGUGCGCAGAAGGCGCAAGGU |  |  | 83.2 | 95.3 |
| GGUUGUCAAAGACAACCUUAACGAACAUGAGGAUCACCCAUGUAGGAUAUGCUACUCAAAGAGUAGCAGAAGGACAUGUGUCUU |  |  | 30.8 | 156 |
| GGUCGGAGCAGAGGAUAUACAUGAGGAUCACCCAUGUAAUAAAGUGAAGCCUGGAAACAGGCAAUGUAGAAGGCUGCUCCGACA |  |  | 10.8 | 70.6 |
| ACAAAUCCUGACAUGAGGAUCACCCAUGUUAGAUUGUUAUGUCAGGAUAUUAUCUGGCAACCAGAUGAGAAGGGACGAUUUGUG | 722 | 64.7 |  |  |

| Sequence | apparent Kd [1] [nM] | apparent Kd [2] [nM] | apparent Kd [3] [nM] | apparent Kd [4] [nM] |
| --- | --- | --- | --- | --- |
| GUGCGGUAGGAGAAGGACGGAGGCUUCUUUACAUACAUGAGGAUCACCCAUGUAGGAUAUCCUACCUCACGCGGCCUCCUUCUG |  |  | 5.4 | 5.5 |
| CGAUGGCAUGUAGGAUAUCGAGCUCAAAGAGCUCGAGAAGGACAUGAGGAUCACCCAUGUCGUCACAGACAGUGACGGCUAUCG |  |  | 24.4 | 133 |
| CAGUACUGAGGAUAUACAUGAGGAUCACCCAUGUCCUAAAAGUAGGAUACUACUAUUAGUAGAAGGCAGUACUG |  |  | 17.9 | 190 |
| AAAUCGGCAGGAUAUACAUGAGGAUCACCCAUGUAAAUUUUUCGUUUAACUUGAAUGUGUAGAAGGGCCAUAAA |  |  | 25.6 | 27.1 |
| CUUCAAGAUGUGAGGAUAUCGCCGAUGAGGAUAGUUGAGAAGGUACAUGAGGAUCACCCAUGUAGGCUGGGUUU |  |  | 31.9 | 42.1 |
| AUCAGCUCGUCAGGAUAUACGUCACUGCGUCAGCAGCGUGGUAAGAUCACAUGAGGAUCACCCAUGUAGAAGGGACGAGCUGAU |  |  | 25.7 | 336 |
| ACAUACAUUCGAGGAUAUCGGUGAACAAAUUAACGAGAAGGCGAUAUAAGUUUUAAUCUUAUGAACAUGAGGAUCACCCAUGUA | 26.4 | 24.3 |  |  |
| AAUUACAGAGGAUAUGCGCGGUAAAACAUGAGGAUCACCCAUGUGAUACCUGCAUGACCGGCAGAAGGCUGCGUUU |  |  | 22.3 | 108 |
| AGCAUGCUUGGGUAACCUGGCACAUGAGGAUCACCCAUGUGACAGGAUAUCGACGUAGAUGACGACGAGAAGGGUCUGAUGGGU |  |  | 7.61 | 12.3 |
| UAAAAUAGUGUGAGGAUAUGCUGGUCCUUGGAUCAGCAGAAGGCACAUGAGGAUCACCCAUGUAGUUAAUUUUA |  |  | 40.5 | 218 |
| AAUAUGAGCUGGUUUAAAACCUAAACAUGAGGAUCACCCAUGUAGGAUAUCAGCACGAUAAGUGCUGAGAAGGACAUCCAGCUC |  |  | 15 | 14.7 |
| CGAAACUACGAGAAGGACAUGUGGUCCUUCAGUUACAUGAGGAUCACCCAUGUAGGAUAUCGUAGUUUCAGGAUCGUGAGAUCA |  |  | 37.4 | 7 |
| UCGACGAAAGUCGAACGAUGUAGCAGAAGGACAUGAGGAUCACCCAUGUCAGCUGUAACAGCCAUGUAGGAUAUGCUACAUCGC |  |  | 4.27 | 5.7 |
| UUUUAACAUGAGGAUCACCCAUGUGAGGAUAUCGUAAUUUUUAUUAAUAUUAAUAAAACGAGAAGGCACAUUUU |  |  | 96.6 | 81 |
| GGUGCACGCACAGGAUAUCCGGCGGAGCUCGUCGGAGAAGGGUGACAUGAGGAUCACCCAUGUACGUGCAACUUAGUUUAAGAG | 20 | 19 |  |  |
| CCCUCACAUGAGGAUCACCCAUGUGAGGAUAUGCAUUCCAAAGCGAGCUUUGAGAAGAGUAGAAGGCACUGGUG |  |  | 17.1 | 19.9 |
| AGUCGGCGAGGAUAUACAUGAGGAUCACCCAUGUGAUAUAGUGCACGCGUACGUGUACGUAGAAGGCGCUGACA |  |  | 13.3 | 40.1 |
| CAGUACUGAGGAUAUACAUGAGGAUCACCCAUGUGCCUUAGCUAGGAUACUAGCAUUAGUAGAAGGCAGUACUG |  |  | 14.1 | 158 |
